According to ChEMBL document CHEMBL4041496, “Natural-Based Indirubins Display Potent Cytotoxicity toward Wild-Type and T315I-Resistant Leukemia Cell Lines” (J Nat Prod, 2016):

Key:
[1] = molecular target: Tyrosine-protein kinase JAK2 (Homo sapiens, UniProt O60674); assay: Inhibition of recombinant JAK2 (unknown origin) after 120 mins in presence of [33P]ATP
[2] = molecular target: Proto-oncogene tyrosine-protein kinase Src (Homo sapiens, UniProt P12931); assay: Inhibition of recombinant c-Src (unknown origin) after 120 mins in presence of [33P]ATP
Sequence of Proto-oncogene tyrosine-protein kinase Src (P12931 2-536 limits assumed): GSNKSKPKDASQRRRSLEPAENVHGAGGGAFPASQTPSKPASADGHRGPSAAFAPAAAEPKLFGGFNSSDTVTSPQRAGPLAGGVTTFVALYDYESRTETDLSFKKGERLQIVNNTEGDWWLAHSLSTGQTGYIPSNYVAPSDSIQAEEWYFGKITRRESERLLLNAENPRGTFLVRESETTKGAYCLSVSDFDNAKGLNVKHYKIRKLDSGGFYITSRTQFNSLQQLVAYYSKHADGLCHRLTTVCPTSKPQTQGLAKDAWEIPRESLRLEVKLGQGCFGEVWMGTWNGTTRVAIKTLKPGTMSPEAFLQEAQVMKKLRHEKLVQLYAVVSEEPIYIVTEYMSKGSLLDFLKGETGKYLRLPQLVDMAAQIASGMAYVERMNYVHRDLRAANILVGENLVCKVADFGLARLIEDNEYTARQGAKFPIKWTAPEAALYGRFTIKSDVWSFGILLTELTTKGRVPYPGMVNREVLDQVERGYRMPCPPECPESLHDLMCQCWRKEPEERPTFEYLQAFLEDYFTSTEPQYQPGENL

[3] = test system: KCL-22; assay: Cytotoxicity against human KCL22 cells harboring ABL1 T315I mutant assessed as cell viability at 1 uM after 48 hrs by MTS assay relative to control; format: functional; settings: for viability at 1 µM: Homo sapiens, KCL-22, 48 h, read-out: Activity
In short: (§1)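 Single-concentration screen: KCL-22 cells, or KCL-22 cells expressing T315I mutant Bcr-Abl, grown in RPMI-1640 with 10% FBS. Cells were seeded at 10 000/well, held overnight at 37 °C in 5% CO2, then exposed to 1 μM compound for 48 h, with DMSO as vehicle control. Viability was read by MTS tetrazolium-to-formazan conversion, absorbance 490 nm, in triplicate.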

[4] = molecular target: Tyrosine-protein kinase ABL1 (Homo sapiens, UniProt P00519, T315I); assay: Inhibition of recombinant ABL1 T315I mutant (unknown origin) after 120 mins in presence of [33P]ATP
[5] = test system: KCL-22; assay: Cytotoxicity against human KCL22 cells assessed as cell viability at 1 uM after 48 hrs by MTS assay relative to control; format: functional; settings: for viability at 1 µM: Homo sapiens, KCL-22, 48 h, read-out: Activity; in short: as §1
[6] = molecular target: T1, Aurora kinase A (Homo sapiens, UniProt O14965); assay: Inhibition of recombinant Aurora A (unknown origin) after 120 mins in presence of [33P]ATP
T1 sequence (O14965 whole entry): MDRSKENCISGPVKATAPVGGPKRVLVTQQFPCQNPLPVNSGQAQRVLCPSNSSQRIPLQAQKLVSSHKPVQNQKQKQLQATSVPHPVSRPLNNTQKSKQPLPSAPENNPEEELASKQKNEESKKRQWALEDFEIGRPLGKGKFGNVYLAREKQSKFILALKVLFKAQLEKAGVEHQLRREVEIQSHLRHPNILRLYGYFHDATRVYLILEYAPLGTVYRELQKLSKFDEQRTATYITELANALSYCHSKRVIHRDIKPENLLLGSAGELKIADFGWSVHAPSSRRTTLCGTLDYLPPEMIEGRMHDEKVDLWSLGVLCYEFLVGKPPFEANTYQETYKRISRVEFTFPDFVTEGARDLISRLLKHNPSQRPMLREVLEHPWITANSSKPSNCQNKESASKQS

[7] = molecular target: Tyrosine-protein kinase ABL1 (Homo sapiens, UniProt P00519); assay: Inhibition of recombinant ABL1 (unknown origin) after 120 mins in presence of [33P]ATP
[8] = test system: KCL-22; assay: Cytotoxicity against human KCL22 cells assessed as reduction in cell viability after 48 hrs by MTS assay; format: functional, cell-based
[9] = test system: KCL-22; assay: Cytotoxicity against human KCL22 cells harboring ABL1 T315I mutant assessed as reduction in cell viability after 48 hrs by MTS assay; format: functional, cell-based; settings: KCL-22, 48 h

Sequence of Tyrosine-protein kinase JAK2 (O60674 whole entry): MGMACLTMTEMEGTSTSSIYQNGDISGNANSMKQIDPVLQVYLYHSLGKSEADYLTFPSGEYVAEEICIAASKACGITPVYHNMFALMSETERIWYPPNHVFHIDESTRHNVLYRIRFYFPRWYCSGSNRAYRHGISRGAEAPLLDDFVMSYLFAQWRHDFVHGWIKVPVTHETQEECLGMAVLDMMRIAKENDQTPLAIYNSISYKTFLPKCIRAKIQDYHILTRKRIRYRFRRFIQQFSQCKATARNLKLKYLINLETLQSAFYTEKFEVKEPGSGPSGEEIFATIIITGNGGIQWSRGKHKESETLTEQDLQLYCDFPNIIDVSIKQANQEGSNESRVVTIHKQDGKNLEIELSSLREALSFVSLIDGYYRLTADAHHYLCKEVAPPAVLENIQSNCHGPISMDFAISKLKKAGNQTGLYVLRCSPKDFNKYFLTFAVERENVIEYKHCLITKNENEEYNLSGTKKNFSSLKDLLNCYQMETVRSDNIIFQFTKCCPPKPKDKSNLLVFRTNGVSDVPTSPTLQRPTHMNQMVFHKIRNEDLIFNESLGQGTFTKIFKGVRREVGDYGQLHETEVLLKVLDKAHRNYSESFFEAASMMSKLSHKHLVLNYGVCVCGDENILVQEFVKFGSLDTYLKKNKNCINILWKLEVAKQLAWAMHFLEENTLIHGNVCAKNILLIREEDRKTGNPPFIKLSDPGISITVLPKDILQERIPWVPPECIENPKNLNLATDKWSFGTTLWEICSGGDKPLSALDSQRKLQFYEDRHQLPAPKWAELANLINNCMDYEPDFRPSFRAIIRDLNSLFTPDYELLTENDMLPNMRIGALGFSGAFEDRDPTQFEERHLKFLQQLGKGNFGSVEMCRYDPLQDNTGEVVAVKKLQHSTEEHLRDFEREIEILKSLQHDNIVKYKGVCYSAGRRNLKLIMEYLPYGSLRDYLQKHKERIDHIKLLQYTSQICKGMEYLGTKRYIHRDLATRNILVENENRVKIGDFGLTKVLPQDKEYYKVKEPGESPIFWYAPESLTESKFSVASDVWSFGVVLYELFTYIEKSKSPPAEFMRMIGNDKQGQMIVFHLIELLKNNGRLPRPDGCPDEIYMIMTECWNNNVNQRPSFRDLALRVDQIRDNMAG

Row | IC50 [1] [nM] | IC50 [2] [nM] | IC50 [4] [nM] | IC50 [6] [nM] | IC50 [7] [nM] | Structure (SMILES) | viability at 1 µM [3] [%] | viability at 1 µM [5] [%] | Activity [3] [%] | Activity [5] [%] | IC50 ([8]; Homo sapiens, KCL-22, 48 h) [nM] | IC50 ([8]; kcl-22) [nM] | IC50 [9] [nM]
1 | 4410 | 2.2 | 5940 | 175 | – | O=C1Nc2cc(Br)ccc2/C1=C1/Nc2ccccc2/C1=N\OCCN1CCCC1 [listing 1 of 2 here] | < 50 | < 50 | – | – | – | – | –
2 | 551 | < 0.5 | 178 | 9.7 | 7.2 | CN(CCO/N=C1/C(=C2/C(=O)Nc3cc(Br)ccc32)Nc2ccccc21)CC(O)CO (centres undefined) [listing 1 of 2 here] | – | – | <50 | <50 | – | – | –
3 | > 10000 | 1.7 | > 10000 | 330 | 468 | COCCN1CCN(CCO/N=C2/C(=C3/C(=O)Nc4cc(Br)ccc43)Nc3ccccc32)CC1 [listing 1 of 2 here] | – | – | <50 | >50 | – | – | –
4 | – | – | – | – | – | CN1CCN(CCO/N=C2/C(=C3/C(=O)Nc4cc(Br)ccc43)Nc3ccccc32)CC1 [listing 1 of 2 here] | – | – | >50 | <50 | 900 | – | –
5 | > 10000 | 0.83 | 5160 | 14.9 | 34.1 | O=C1Nc2cc(Br)ccc2/C1=C1/Nc2ccccc2/C1=N\OCCN1CCN(CCOCCO)CC1 | – | – | >50 | >50 | – | – | –
6 | 224 | < 0.5 | 9.4 | 7.1 | 0.87 | O=C1Nc2cc(Br)ccc2/C1=C1/Nc2ccccc2/C1=N\OCCN1CCNCC1 [listing 1 of 2 here] | < 50 | < 50 | – | – | – | 330 | 430
7 | 589 | 0.61 | 194 | – | 10.2 | CN(CCO/N=C1/C(=C2/C(=O)Nc3cc(Br)ccc32)Nc2ccccc21)CC(O)CO (centres undefined) [listing 2 of 2 here] | < 50 | < 50 | – | – | – | – | –
8 | – | – | – | – | – | O=C1Nc2cc(Br)ccc2/C1=C1/Nc2ccccc2/C1=N\OCC(O)CO (centres undefined) | > 50 | < 50 | – | – | 750 | – | –
9 | 7460 | 4.9 | 4560 | 79 | 106 | O=C1Nc2cc(Br)ccc2/C1=C1/Nc2ccccc2/C1=N\OCCN1CCCC1 [listing 2 of 2 here] | – | – | <50 | <50 | – | – | –
10 | – | – | – | – | – | O=C(NC(Cl)(Cl)Cl)O/N=C1/C(=C2/C(=O)Nc3cc(Br)ccc32)Nc2ccccc21 | > 50 | > 50 | – | – | – | – | –
11 | > 10000 | 3.9 | > 10000 | > 10000 | 3440 | COCCN1CCN(CCO/N=C2/C(=C3/C(=O)Nc4cc(Br)ccc43)Nc3ccccc32)CC1 [listing 2 of 2 here] | < 50 | > 50 | – | – | – | – | –
12 | – | – | – | – | – | CCCCCNC(=O)O/N=C1/C(=C2/C(=O)Nc3cc(Br)ccc32)Nc2ccccc21 | > 50 | > 50 | – | – | – | – | –
13 | – | – | – | – | – | O=C1Nc2cc(Br)ccc2/C1=C1/Nc2ccccc2/C1=N\OCCN1CCNCC1 [listing 2 of 2 here] | – | – | >50 | <50 | – | 780 | –
14 | – | – | – | – | – | CN1CCN(CCO/N=C2/C(=C3/C(=O)Nc4cc(Br)ccc43)Nc3ccccc32)CC1 [listing 2 of 2 here] | > 50 | < 50 | – | – | – | 500 | –
15 | – | – | – | – | – | O=C1Nc2cc(Br)ccc2/C1=C1/Nc2ccccc2/C1=N\OCCN1CCN(CCO)CC1 [listing 1 of 2 here] | – | – | >50 | <50 | 830 | – | –
16 | – | – | – | – | – | O=C1Nc2cc(Br)ccc2/C1=C1/Nc2ccccc2/C1=N\O [6BIO] | > 50 | > 50 | – | – | – | – | –
17 | – | – | – | – | – | O=C1Nc2cc(Br)ccc2/C1=C1/Nc2ccccc2/C1=N\OCCN1CCN(CCO)CC1 [listing 2 of 2 here] | > 50 | > 50 | – | – | – | – | –
